In ChEMBL document CHEMBL5331127, “Discovery of ARD-2051 as a Potent and Orally Efficacious Proteolysis Targeting Chimera (PROTAC) Degrader of Androgen Receptor for the Treatment of Advanced Prostate Cancer” (J Med Chem, 2023):
Activity calls are given as the source filed them.

Columns and labels:
[1] = target: T1, Androgen receptor (Homo sapiens) (UniProt P10275); test: Induction of androgen receptor degradation in human VCaP cells at 100 to 1000 nM incubated for 24 hrs by proteomic analysis; format: cell-based; conditions: dose 100-1000 nM
T1 sequence (whole entry): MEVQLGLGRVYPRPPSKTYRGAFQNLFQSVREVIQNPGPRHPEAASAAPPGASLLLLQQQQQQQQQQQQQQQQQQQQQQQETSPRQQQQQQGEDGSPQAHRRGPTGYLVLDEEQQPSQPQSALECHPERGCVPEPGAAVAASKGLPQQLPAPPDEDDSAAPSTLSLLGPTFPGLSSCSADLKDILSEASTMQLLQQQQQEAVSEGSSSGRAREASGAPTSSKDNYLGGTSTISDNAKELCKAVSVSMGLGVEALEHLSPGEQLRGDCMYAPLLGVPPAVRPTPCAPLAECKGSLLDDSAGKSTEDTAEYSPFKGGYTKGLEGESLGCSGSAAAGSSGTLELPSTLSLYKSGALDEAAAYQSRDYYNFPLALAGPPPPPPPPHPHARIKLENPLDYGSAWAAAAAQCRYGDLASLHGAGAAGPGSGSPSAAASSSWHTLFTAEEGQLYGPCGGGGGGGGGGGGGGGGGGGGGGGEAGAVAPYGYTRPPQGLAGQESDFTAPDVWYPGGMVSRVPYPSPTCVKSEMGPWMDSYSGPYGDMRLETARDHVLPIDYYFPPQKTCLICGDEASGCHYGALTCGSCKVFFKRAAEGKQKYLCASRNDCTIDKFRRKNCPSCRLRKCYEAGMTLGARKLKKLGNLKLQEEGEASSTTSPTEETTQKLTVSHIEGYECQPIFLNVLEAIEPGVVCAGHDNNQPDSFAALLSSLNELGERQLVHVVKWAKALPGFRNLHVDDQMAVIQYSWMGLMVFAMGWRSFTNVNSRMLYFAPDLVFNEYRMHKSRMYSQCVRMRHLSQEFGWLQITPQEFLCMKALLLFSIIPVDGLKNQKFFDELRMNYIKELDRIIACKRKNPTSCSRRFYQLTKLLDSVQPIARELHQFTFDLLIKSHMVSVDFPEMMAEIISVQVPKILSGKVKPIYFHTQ
Summary of the method: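 VCaP cells treated for 24 h with degrader at 100 nM or 1 μM, or with ARi-12 at 10 μM. Multiplexed quantitative proteomics, normalised to DMSO, three independent replicates. Cut-off p ≤0.05 and fold change >2.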

LNCaP [2] = test: Induction of androgen receptor degradation in human LNCaP cells at 100 nM pretreated with MLN4924 for 2 hrs followed by compound addition and 3 hrs by Western blot analysis; format: functional, cell-based; conditions: time 5.0 hrs
Summary of the method: (§1)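 LNCaP or VCaP cells pretreated 2 h with DMSO, ARi-12 (10 μM), thalidomide (10 μM), MG-132 (3 μM) or MLN4924 (0.5 μM), then given degrader at 100 nM for 3 h. AR measured by Western blot with GAPDH as loading control.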

Cytochrome P450 2C8 = target: T2, Cytochrome P450 2C8 (Homo sapiens, UniProt P10632); test: Inhibition of CYP2C8 in human liver microsomes preincubated for 5 mins followed by NADPH addition and measured after 20 mins by LC/MS analysis; format: ADME, Microsome
T2 sequence (P10632 whole entry): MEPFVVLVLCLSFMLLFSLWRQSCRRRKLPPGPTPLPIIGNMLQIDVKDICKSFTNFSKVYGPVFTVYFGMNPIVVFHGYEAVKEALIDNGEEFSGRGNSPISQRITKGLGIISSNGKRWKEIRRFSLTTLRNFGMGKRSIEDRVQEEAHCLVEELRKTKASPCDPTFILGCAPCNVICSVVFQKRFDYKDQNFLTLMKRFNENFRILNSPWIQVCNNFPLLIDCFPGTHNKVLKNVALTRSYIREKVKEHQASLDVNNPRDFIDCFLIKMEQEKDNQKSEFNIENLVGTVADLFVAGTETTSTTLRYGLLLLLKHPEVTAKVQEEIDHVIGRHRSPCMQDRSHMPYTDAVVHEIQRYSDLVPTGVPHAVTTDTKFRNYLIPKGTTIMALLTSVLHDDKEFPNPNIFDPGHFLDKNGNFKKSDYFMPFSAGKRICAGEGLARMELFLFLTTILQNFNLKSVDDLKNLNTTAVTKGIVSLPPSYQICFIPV

VCaP [3] = test: Antitumor activity against human VCaP cells xenografted in CB17 SCID mouse assessed as tumor growth inhibition at 7.5 mg/kg, po administered for 21 days; format: functional; conditions: 504 h, time 21 day, read-out: TGI
Summary of the method: (§2)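 SCID mice bearing VCaP xenografts dosed by oral gavage once daily for 21 days at 3.75, 7.5, 12.5 or 25 mg/kg. Tumour growth inhibition calculated against vehicle-treated mice at the end of treatment; body weight monitored.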

[4] = Metabolic stability in mouse plasma assessed as half life at 1 uM measured upto 120 mins by LC-MS/MS analysis; format: ADME, cell-free; conditions: 2 h
Summary of the method: (§3)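 Compound at 1 μM final in pre-warmed plasma of each species, 37 °C for up to 2 h. ACN/IS quench at 0, 5, 15, 30, 60 and 120 min; LC/MS. Procaine as reference (benfluorex for rat). t1/2 = 0.693/slope of ln(fraction remaining) versus time.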

LNCaP [5] = test: Downregulation of KLK3 gene expression in human LNCaP cells incubated for 24 hrs by qRT-PCR analysis; format: functional, cell-based; conditions: dose 0.03-30 nM
Summary of the method: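 LNCaP cells (RPMI 1640) or VCaP cells (DMEM Glutamax), both with 10% FBS, treated for 24 h. KLK3 mRNA measured by qRT-PCR and calculated by the comparative CT method against GAPDH and vehicle.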

[6] = Metabolic stability in dog plasma assessed as half life at 1 uM measured upto 120 mins by LC-MS/MS analysis; format: ADME, cell-free, Canis lupus familiaris; conditions: 2 h; summary of the method: as §3
LNCaP [7] = test: Growth inhibition in human LNCaP cells incubated for 4 days by WST-8 assay; format: functional, cell-based; conditions: 96 h
LNCaP [8] = test: Growth inhibition in human LNCaP cells incubated for 4 days by WST-8 assay relative to control; format: functional; conditions: time 4 day
Summary of the method: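 LNCaP cells grown in RPMI 1640 with 10% FBS, treated for 4 days. Viability read by WST-8 assay.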

VCaP [9] = test: Induction of androgen receptor degradation in human VCaP cells at 100 nM pretreated with MG132 for 2 hrs followed by compound addition and 3 hrs by Western blot analysis; format: functional, cell-based; conditions: time 5.0 hrs; summary of the method: as §1
[10] = Drug concentration in ICR mouse plasma at 10 mg/kg, po measured after 6 hrs; format: ADME, organism-based
Summary of the method: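 Mice given a single 10 mg/kg dose by oral gavage, 3 mice per time point. Plasma drug levels measured at 1, 3, 6 and 24 h; mean ± SD reported.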

VCaP [11] = test: Antitumor activity against human VCaP cells xenografted in CB17 SCID mouse assessed as tumor growth inhibition at 3.75 mg/kg, po administered for 21 days; format: functional; conditions: 504 h, time 21 day, read-out: TGI; summary of the method: as §2

SMILES: C[C@H]1CC2(CCN(c3ccc(C(=O)N4CCN(C5CN(c6ccc7c(c6)C(=O)N(C6CCC(=O)NC6=O)C7=O)C5)CC4)cc3)CC2)CN1c1ccc(C#N)c(Cl)c1 (some centres not stated)
- Activity [1]: 82%
- Activity (LNCaP [2]): inactive
- IC50 (Cytochrome P450 2C8): > 10000 nM
- inhibition in vivo at 7.5 mg/kg (VCaP [3]): 71%
- t1/2 [4]: > 2 h
- Activity (LNCaP [5]): Dose-Dependent Effect
- t1/2 [6]: > 2 h
- IC50 (LNCaP [7]): 13 nM
- Imax (LNCaP [8]): 100%
- Activity (VCaP [9]): inactive
- concentration at 6 h [10]: 369 ng/mL
- inhibition in vivo at 3.75 mg/kg (VCaP [11]): 44%
